Screening data deposited in PubChem BioAssay by several laboratories.
EBI2 antag – EBI2 receptor antagonists, beta-arrestin recruitment, primary screen, cell-based, luminescence, 7a,25-OHC stimulation, uHTS; inhibition, % at 5 µM; actives 0.81% (n = 360,000); 7a,25-OHC stimulated; in the data active means inhibition above about 38%;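 further: enzyme fragment complementation signal reports receptor beta-arrestin coupling in cells; 0% = agonist plus DMSO wells and 100% = wells without agonist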
HTR2A ag – mouse Htr2a agonists via beta-arrestin recruitment, primary screen, cell-based, luminescence | 5-hydroxytryptamine receptor 2A (Mus musculus), P35363 | CHO-K1 mHTR2A beta-arrestin complementation; percent of 30 µM serotonin response | activation, % at 7.6 µM | actives 0.66% (n = 360,000) | AID 624169, 2012;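 active means activation above a run cutoff, the mean activation of all tested compounds plus 3 SD, cut at about 14% in these data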;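 further: 0% = plate median of compound wells and 100% = 30 µM serotonin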
CXCR6 inh – CXCR6 receptor inhibitors, primary screen, cell-based, beta-arrestin, luminescence, CHO-K1 PathHunter, 1536-well; C-X-C chemokine receptor type 6 (Homo sapiens), O00574; actives 0.36% (n = 360,000); inhibition, % at 20 µM; in the data active means inhibition above about 34%, passing the limit was not always enough;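 further: antagonist mode with CXCL16 agonist at 10 nM final; 0% = 10 nM CXCL16 with DMSO and 100% = unstimulated wells without agonist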
Target sequence (O00574 whole entry, looked up): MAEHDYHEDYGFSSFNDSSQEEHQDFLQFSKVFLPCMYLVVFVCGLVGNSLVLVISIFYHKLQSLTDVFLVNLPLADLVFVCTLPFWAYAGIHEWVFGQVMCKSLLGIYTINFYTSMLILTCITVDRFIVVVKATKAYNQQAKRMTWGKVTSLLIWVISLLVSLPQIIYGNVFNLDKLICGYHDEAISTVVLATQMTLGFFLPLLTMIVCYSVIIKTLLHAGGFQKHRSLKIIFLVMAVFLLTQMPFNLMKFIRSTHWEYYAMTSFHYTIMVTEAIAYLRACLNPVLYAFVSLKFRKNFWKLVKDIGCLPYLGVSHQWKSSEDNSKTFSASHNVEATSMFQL
APJ ag – agonists of human apelin receptor APJ, primary screen, CHO-K1 cells, PathHunter beta-arrestin, luminescence; 0% DMSO wells, 100% apelin; activation, % at 20 µM; P35414; actives 0.11% (n = 330,000);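 active means activation more than six SD over the plate average, tested at 20 µM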;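 further: 0% = DMSO alone and 100% = apelin-13 at 10 nM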
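Test system – PathHunter CHO-K1 APJ (AGTRL-1) beta-arrestin reporter cells · Input – 1000 cells/well · Compound – single test compound dose, 20 µM final, 1% DMSO · Times – compound stimulation 90 min at 25 °C, detection 60 min · Technique – beta-gal luminescence · Read-out basis – APJ–arrestin association signal · Control set – negative DMSO alone, positive Apelin-13 at 10 nM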
APJ antag – antagonists of human apelin receptor APJ, primary screen, CHO-K1 cells, beta-arrestin complementation, luminescence. P35414. inhibition, % at 20 µM. actives 0.32% (n = 330,000). AID 2521, 2010;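 active means inhibition above about 40% at 20 µM, limit read from the data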;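 further: cells challenged with 10 nM apelin-13 agonist together with compound; plate controls were apelin-13 plus DMSO wells for no effect and DMSO wells lacking apelin-13 for full effect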
CCR6 antag – CCR6 receptor antagonists, primary screen, cell-based, CHO-K1, luminescence, beta-arrestin, uHTS; CHO-K1 CCR6 PathHunter beta-arrestin, CCL20-stimulated; inhibition, % at 20 µM; actives 0.49% (n = 340,000);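 active means compounds whose inhibition of the agonist-driven luminescence signal at 20 µM reaches about 50%, limit read from the data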;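 further: cells stimulated with CCL20 at 14 nM final; plate controls were DMSO with CCL20 for no effect and DMSO without agonist for full effect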
APJ ag conf – agonists of human apelin receptor APJ, confirmation, cell-based, single concentration, CHO-K1, beta-arrestin, luminescence; activation, % at 20 µM; actives 10% (n = 310); AID 2764, 2010; shares compounds with APJ ag; CHO-K1 APJ PathHunter beta-arrestin;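 active means activation above 40%, taking the highest of four retests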;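 further: plate controls were DMSO wells for no effect and apelin-13 at 10 nM for full effect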
* marks the source's active call; other numbers are inactive results; . = not tested or not shown. An excerpt weighted towards active compounds, which were near 2.1% of everything screened.

SMILES	EBI2 antag	HTR2A ag	CXCR6 inh	APJ ag	APJ antag	CCR6 antag	others
CCOc1ccc(NC(=S)Nc2ccc3nsnc3c2)cc1	53*	0	-3	-3	-3	21
COc1ccc(C)cc1NC(=O)C1CCN(S(=O)(=O)c2cccc3cccnc23)CC1	-1	-6	-4	0	-2	4
O=C(CSc1nnc(-c2ccc(Cl)cc2)n1-c1ccc(Cl)cc1)N/N=C/c1ccco1	16	1	-22	18*	-80	-34	APJ ag conf=17
N/C(=N\OC(=O)c1cccc(Br)c1)c1ccccn1	-39	2	-22	34*	-158	-37	APJ ag conf=11
N#Cc1ccccc1S(=O)(=O)N1CCN(C(=O)C2CCCCC2)CC1	-6	1	0	-2	6	5
O=C1/C(=C\c2ccccc2)CN(C(=O)CCN2CCCCC2)C/C1=C/c1ccccc1	52*	-10	66*	.	.	82*
CCSc1ncc(Cl)c(C(=O)Nc2ccccc2)n1	-6	0	-4	-2	7	16
CN(C(=O)c1ccc(NC(=O)Cc2ccc(NC(=O)C3CCCN(C(=O)C4CCCC4)C3)cc2)cc1)C1CC1 (centres undefined)	2	-2	-8	-3	-2	-8
CN1CCN(C(=O)C2=C[C@H](C(C)(C)C)C[C@H](OCCCCO)O2)CC1	-7	1	-13	0	-3	2
Cc1ccc(OCC(=O)NCCNC(=O)c2cnccn2)cc1	-18	0	3	-2	-1	-3
CC(C)(C)OC(=O)NCCCCCNC(=O)c1nc[nH]c1C(=O)NCc1ccc(CNC(=O)OC(C)(C)C)cc1	-39	-1	-26	12*	-22	-7	APJ ag conf=9
COc1ccc(/C(N)=N/OC(=O)c2cccc([N+](=O)[O-])c2C)cc1	12	4	-19	18*	-81	-17	APJ ag conf=18
COc1cc(/C=C2\SC(N3CCC(C)CC3)=NC2=O)ccc1O	40*	-14	0	-4	15	12
O=C(NCCc1cccs1)c1ccc(CS(=O)Cc2cccc(Cl)c2)o1 (centres undefined)	18	0	-1	.	.	.
CN1CCN(C2CN(C3CCCC3)S(=O)(=O)C2)CC1 (centres undefined)	-7	4	2	.	.	.
CCOC(=O)C1=CNS(=O)(=O)NC1c1ccc(C[C@H](NC(=O)CNC(=O)CCc2ccccc2)C(N)=O)cc1 (some centres undefined)	-7	2	-3	.	.	5
Cc1onc(-c2ccccc2Cl)c1C(=O)O/N=C(\N)c1ccccc1	-14	1	-34	31*	-112	-28	APJ ag conf=21
Cc1cc(C2(O)C(=O)Nc3ccccc32)ccc1F (centres undefined)	-5	-3	0	-1	9	7
Cc1ccc(C)c(NC(=O)/C(C#N)=C/c2ccc(Sc3nncn3C)c([N+](=O)[O-])c2)c1	.	.	.	44*	-5	.	APJ ag conf=37
CC1(OC(=O)C2CCCC2)C(=O)C=C2C=C(c3ccsc3)N(C3CCCC3)C=C2C1=O (centres undefined)	-19	4	-2	104*	-77	11	APJ ag conf=12
Nc1ccc2nc(-c3cccnc3)[nH]c2c1	-21	-1	1	2	-19	6
Fc1ccc2[nH]c3c(N4CCN(c5ccccc5)CC4)ncnc3c2c1	-6	1	1	14*	-10	-3	APJ ag conf=26
CCSc1nc(O)c(CC)c(=O)n1C(C)CC (centres undefined)	-1	2	-3	39*	-19	-25	APJ ag conf=61*
N=c1n(CC(=O)c2cccs2)c2ccccc2n1Cc1ccccc1	-8	-2	1	28*	-15	7	APJ ag conf=16
CCOC(=O)C1=C(Cn2cnc3ccccc32)NC(=O)NC1c1cc(C)ccc1C (centres undefined)	-42	59*	9	62*	31	13	APJ ag conf=59*
SMILES	EBI2 antag	HTR2A ag	CXCR6 inh	APJ ag	APJ antag	CCR6 antag	others
COc1cccc(Cn2c3ccc(NC(=O)Cc4ccccc4C)cc3c(=O)n2C)c1	1	-2	-2	.	.	.
Cc1ccc(NC(=O)CN(C)C(=O)c2cc(-c3ccccc3)nn2-c2ccccc2)cc1	-5	-11	5	3	22	12
O=C1NC[C@H](Cc2ccccc2)N(C[C@@H]2CCCN2C[C@H](Cc2ccc(O)cc2)N2C[C@H](Cc3ccccc3)N(CCc3ccccc3)C(=O)C2=O)C1=O	-8	-1	0	.	.	.
Cc1cccc(C(=O)O/N=C(\N)Cc2cccc3ccccc23)c1	-12	-7	-17	42*	-143	-24	APJ ag conf=33
CC(C)(C)OC(=O)N[C@@H](Cc1ccccc1)c1nnc(S(=O)(=O)Cc2cccc(F)c2)o1	.	.	.	0	29	69*
CCCCNc1c(-c2ccc(-c3ccc(OC)cc3)c(OC)c2)nc2ccccn12	54*	-1	0	6	4	-18
CC(C)Oc1ccc(NC(=O)c2ccncc2)cc1	-1	2	-9	0	-2	-5
Cc1ccc(NC(=O)CCNS(=O)(=O)c2ccc3c(c2)CCC(=O)N3)cc1	-1	2	-4	-6	0	3
COCCC(=O)Nc1ccc2c(c1)CN(C(=O)CSC)CC2	-3	7	1	-3	-11	7
CCOc1cc(/C=N/OC(C)=O)ccc1OCc1ccccc1	-1	-8	-4	-2	-1	18
Cc1ccc(-c2cc(C(=O)Nc3ccncc3)c3ccccc3n2)cc1	-41	0	-6	31*	-24	-36	APJ ag conf=11
O=C(N=NC(=O)c1ccc2c(O)n(CC3CCCO3)c(O)c2c1)c1cccnc1 (centres undefined)	-34	-3	-3	-4	1	6
N#Cc1c2ccc([N+](=O)[O-])cc2[n+]([O-])n1-c1ccccc1	-23	-1	-15	13*	-237	.	APJ ag conf=12
Cc1csc2nc(COC(=O)c3ccc(Cl)c([N+](=O)[O-])c3)cc(=O)n12	9	5	24	30*	-3	19	APJ ag conf=10
O=C(c1cnn2c(C(F)(F)F)cc(-c3cccs3)nc12)N1CCN(Cc2ccccc2)CC1	-2	12	-3	30*	-4	4	APJ ag conf=8
O=C(Nc1ccc(-c2nc3ccccc3o2)cc1)c1ccc(N2CCOCC2)c([N+](=O)[O-])c1	-36	-1	7	29*	9	8	APJ ag conf=24
CCOc1ccc(C(=O)Nc2c3c(nn2-c2cccc(Cl)c2)CS(=O)C3)cc1 (centres undefined)	2	-1	8	3	6	-7
Cc1cccc(S(=O)(=O)N(C)C[C@H]2OCc3cnnn3CCCC(=O)N([C@H](C)CO)C[C@@H]2C)c1	-9	-4	4	.	.	.
